Assay results as given in ChEMBL document CHEMBL1154032, “Substituted pyrimidines as cannabinoid CB1 receptor ligands” (Bioorg Med Chem Lett, 2009).
pIC50: −log10 of the molar value.

biological target: Cannabinoid receptor 1 (Rattus norvegicus, UniProt P20272); test: Displacement of [3H]CP-55940 from cannabinoid CB1 receptor in Sprague-Dawley rat cerebellar membrane by liquid scintillation spectrometry; parameters: species or system Cerebellum
How it was run: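 About 10 µg membrane incubated with 3 nM [3H]CP55,940, graded ligand concentrations, TME with 0.5% fatty-acid-free BSA, 1 h at 30 °C. PEI-soaked GF/B filtration, five ice-cold washes. IC50 by nonlinear regression, triplicate.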

Chain of Cannabinoid receptor 1 (P20272 whole entry): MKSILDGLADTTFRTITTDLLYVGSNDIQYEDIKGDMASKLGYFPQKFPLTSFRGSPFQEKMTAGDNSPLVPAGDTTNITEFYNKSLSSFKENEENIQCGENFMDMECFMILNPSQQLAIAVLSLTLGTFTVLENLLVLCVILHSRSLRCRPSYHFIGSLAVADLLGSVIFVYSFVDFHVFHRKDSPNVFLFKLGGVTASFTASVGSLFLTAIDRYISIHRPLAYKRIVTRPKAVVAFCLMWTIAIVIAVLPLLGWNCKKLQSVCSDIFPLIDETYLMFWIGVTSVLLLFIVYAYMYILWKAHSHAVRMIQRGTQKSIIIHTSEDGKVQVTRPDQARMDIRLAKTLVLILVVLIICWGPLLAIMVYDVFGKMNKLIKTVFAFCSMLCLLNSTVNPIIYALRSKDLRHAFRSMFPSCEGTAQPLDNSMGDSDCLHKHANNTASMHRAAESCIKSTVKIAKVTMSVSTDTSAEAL

| SMILES | pIC50 |
| --- | --- |
| C[C@H](Nc1cc(Nc2ccc(F)cc2)ncn1)[C@@H](Cc1ccc(Cl)cc1)c1cccc(Br)c1 | 7.01 |
| C[C@H](Nc1cc(N2CCCCC2)ncn1)[C@@H](Cc1ccc(Cl)cc1)c1cccc(Br)c1 | 7.68 |
| C[C@H](Nc1cc(C2CCCCC2)ncn1)[C@@H](Cc1ccc(Cl)cc1)c1cccc(Br)c1 | 7.20 |
| C[C@H](Nc1cc(C2CCCC2)ncn1)[C@@H](Cc1ccc(Cl)cc1)c1cccc(Br)c1 | 7.40 |
| C[C@H](Nc1cc(NC2CCCCC2)ncn1)[C@@H](Cc1ccc(Cl)cc1)c1cccc(Br)c1 | 7.56 |
| C[C@H](Nc1cc(NCC2CCCCC2)ncn1)[C@@H](Cc1ccc(Cl)cc1)c1cccc(Br)c1 | 7.15 |
| CC[C@H](Nc1cc(NC2CCCCC2)ncn1)[C@@H](Cc1ccc(Cl)cc1)c1cccc(Br)c1 | 6.24 |
| CCCCCNc1cc(N[C@@H](C)[C@@H](Cc2ccc(Cl)cc2)c2cccc(Br)c2)nc(C(F)(F)F)n1 | 7.23 |
| CCCCNc1cc(N[C@@H](C)[C@@H](Cc2ccc(Cl)cc2)c2cccc(Br)c2)nc(C)n1 | 7.09 |
| CC1CCN(c2cc(N[C@@H](C)[C@@H](Cc3ccc(Cl)cc3)c3cccc(Br)c3)ncn2)CC1 | 7.12 |
| Cc1nc(N[C@@H](C)[C@@H](Cc2ccc(Cl)cc2)c2cccc(Br)c2)cc(N2CCCCC2)n1 | 7.54 |
| CC(C)CCNc1cc(N[C@@H](C)[C@@H](Cc2ccc(Cl)cc2)c2cccc(Br)c2)ncn1 | 6.95 |
| CCCCc1cc(N[C@@H](C)[C@@H](Cc2ccc(Cl)cc2)c2cccc(Br)c2)ncn1 | 7.13 |
| C[C@H](Nc1cc(OC2CCCCC2)ncn1)[C@@H](Cc1ccc(Cl)cc1)c1cccc(Br)c1 | 7.02 |
| CSc1nc(N[C@@H](C)[C@@H](Cc2ccc(Cl)cc2)c2cccc(Br)c2)cc(N2CCCCC2)n1 | 6.96 |
| CCCCCCNc1cc(N[C@@H](C)[C@@H](Cc2ccc(Cl)cc2)c2cccc(Br)c2)ncn1 | 6.47 |
| Cc1nc(NCc2ccc(C(F)(F)F)cc2)cc(N[C@@H](C)[C@@H](Cc2ccc(Cl)cc2)c2cccc(Br)c2)n1 | 6.80 |
| CSc1nc(NC2CCCCCC2)cc(N[C@@H](C)[C@@H](Cc2ccc(Cl)cc2)c2cccc(Br)c2)n1 | 7.48 |
| CCC(CC)Nc1cc(N[C@@H](C)[C@@H](Cc2ccc(Cl)cc2)c2cccc(Br)c2)ncn1 | 7.03 |
| CCCCOc1cc(N[C@@H](C)[C@@H](Cc2ccc(Cl)cc2)c2cccc(Br)c2)ncn1 | 7.12 |
| CC[C@H](Nc1cc(NC2CCCCCC2)ncn1)[C@@H](Cc1ccc(Cl)cc1)c1cccc(Br)c1 | 6.20 |
| C[C@H](Nc1cc(N2CCCC2)ncn1)[C@@H](Cc1ccc(Cl)cc1)c1cccc(Br)c1 | 6.94 |
| C[C@H](Nc1cc(N2CCOCC2)ncn1)[C@@H](Cc1ccc(Cl)cc1)c1cccc(Br)c1 | 7.16 |
| CCCNc1cc(N[C@@H](C)[C@@H](Cc2ccc(Cl)cc2)c2cccc(Br)c2)ncn1 | 7.32 |
| Clc1ccc(C[C@H](CNc2cc(NC3CCCCCC3)ncn2)c2cccc(Br)c2)cc1 | 5.81 |

Next, values leading:

| pIC50 | SMILES |
| --- | --- |
| 7.61 | C[C@H](Nc1cc(NC2CCCC2)ncn1)[C@@H](Cc1ccc(Cl)cc1)c1cccc(Br)c1 |
| 7.18 | Cc1nc(NC2CCCCCC2)cc(N[C@@H](C)[C@@H](Cc2ccc(Cl)cc2)c2cccc(Br)c2)n1 |
| 7.41 | C[C@H](Nc1cc(NC2CCCCCC2)nc(C(F)(F)F)n1)[C@@H](Cc1ccc(Cl)cc1)c1cccc(Br)c1 |
| 6.69 | CCCCCOc1cc(N[C@@H](C)[C@@H](Cc2ccc(Cl)cc2)c2cccc(Br)c2)ncn1 |
| 6.71 | CCCCCNc1cc(N[C@@H](C)[C@@H](Cc2ccc(Cl)cc2)c2cccc(Br)c2)ncn1 |
| 6.99 | CCCCC(CC)CNc1cc(N[C@@H](C)[C@@H](Cc2ccc(Cl)cc2)c2cccc(Br)c2)ncn1 (some centres not stated) |
| 7.01 | Cc1nc(NC2CCCC2)cc(N[C@@H](C)[C@@H](Cc2ccc(Cl)cc2)c2cccc(Br)c2)n1 |
| 6.81 | CC(C)CNc1cc(N[C@@H](C)[C@@H](Cc2ccc(Cl)cc2)c2cccc(Br)c2)ncn1 |
| 6.94 | C[C@H](Nc1cc(NCC2CCCO2)ncn1)[C@@H](Cc1ccc(Cl)cc1)c1cccc(Br)c1 (some centres not stated) |
| 7.36 | CCCCNc1cc(N[C@@H](C)[C@@H](Cc2ccc(Cl)cc2)c2cccc(Br)c2)nc(C(F)(F)F)n1 |
| 7.34 | C[C@H](Nc1cc(NC2CCCCCC2)ncn1)[C@@H](Cc1ccc(Cl)cc1)c1cccc(Br)c1 |
| 6.97 | CCN(C)c1cc(N[C@@H](C)[C@@H](Cc2ccc(Cl)cc2)c2cccc(Br)c2)ncn1 |
| 7.17 | C[C@H](Nc1cc(Nc2ccccc2)ncn1)[C@@H](Cc1ccc(Cl)cc1)c1cccc(Br)c1 |
| 6.55 | CC1CC(C)CN(c2cc(N[C@@H](C)[C@@H](Cc3ccc(Cl)cc3)c3cccc(Br)c3)ncn2)C1 (some centres not stated) |
| 7.79 | CCCCNc1cc(N[C@@H](C)[C@@H](Cc2ccc(Cl)cc2)c2cccc(Br)c2)ncn1 |
| 6.87 | CCCCCCOc1cc(N[C@@H](C)[C@@H](Cc2ccc(Cl)cc2)c2cccc(Br)c2)ncn1 |

| pIC50 | SMILES |
| --- | --- |
| 7.20 | CC[C@H](Nc1cc(NC2CCCC2)ncn1)[C@@H](Cc1ccc(Cl)cc1)c1cccc(Br)c1 |
| 6.87 | COc1cc(N[C@@H](C)[C@@H](Cc2ccc(Cl)cc2)c2cccc(Br)c2)ncn1 |
| 7.65 | C[C@H](Nc1cc(NC2CCCCC2)nc(C(F)(F)F)n1)[C@@H](Cc1ccc(Cl)cc1)c1cccc(Br)c1 |
| 7.24 | CSc1nc(NC2CCCCC2)cc(N[C@@H](C)[C@@H](Cc2ccc(Cl)cc2)c2cccc(Br)c2)n1 |
| 6.71 | C[C@H](Nc1cc(N2CCCCC2)nc(C(F)(F)F)n1)[C@@H](Cc1ccc(Cl)cc1)c1cccc(Br)c1 |
| 6.58 | C[C@H](Nc1cc(NCc2ccccn2)ncn1)[C@@H](Cc1ccc(Cl)cc1)c1cccc(Br)c1 |
| 7.16 | CCCCNc1cc(N[C@@H](C)[C@@H](Cc2ccc(Cl)cc2)c2cccc(Br)c2)nc(SC)n1 |
| 6.71 | C[C@H](Nc1cc(NCc2ccccc2)ncn1)[C@@H](Cc1ccc(Cl)cc1)c1cccc(Br)c1 |
| 7.03 | C[C@H](Nc1cc(N2CCCCCC2)ncn1)[C@@H](Cc1ccc(Cl)cc1)c1cccc(Br)c1 |
| 7.12 | C[C@H](Nc1cc(N2CCC(C(F)(F)F)CC2)ncn1)[C@@H](Cc1ccc(Cl)cc1)c1cccc(Br)c1 |
| 6.89 | Cc1nc(N[C@@H](C)[C@@H](Cc2ccc(Cl)cc2)c2cccc(Br)c2)cc(N(C)C)n1 |
| 7.66 | Cc1nc(NC2CCCCC2)cc(N[C@@H](C)[C@@H](Cc2ccc(Cl)cc2)c2cccc(Br)c2)n1 |
| 6.87 | C[C@H](Nc1cc(OCC2CCCCC2)ncn1)[C@@H](Cc1ccc(Cl)cc1)c1cccc(Br)c1 |
| 7.15 | Clc1ccc(C[C@H](CNc2cc(N3CCCCC3)ncn2)c2cccc(Br)c2)cc1 |
| 6.55 | CC[C@H](Nc1cc(N2CCCCC2)ncn1)[C@@H](Cc1ccc(Cl)cc1)c1cccc(Br)c1 |

biological target: Cannabinoid receptor 2 (Homo sapiens, UniProt P34972); test: Displacement of [3H]WIN-55212-2 from human recombinant CB2 receptor expressed in CHOK1 cells by liquid scintillation spectrometry; type: cell-based, CHO-K1
How it was run: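 Membranes from CHO K-1 cells transfected with human CB2, prepared as for brain tissue (TME buffer pH 7.4, 48,000g spin). About 10 µg membrane incubated with 3 nM [3H]WIN55,212-2 and graded ligand concentrations in TME with 0.5% fatty-acid-free BSA, 1 h at 30 °C. Filtered over PEI-soaked GF/B, washed five times ice-cold. IC50 from nonlinear regression, triplicate.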

Chain of Cannabinoid receptor 2 (P34972 whole entry): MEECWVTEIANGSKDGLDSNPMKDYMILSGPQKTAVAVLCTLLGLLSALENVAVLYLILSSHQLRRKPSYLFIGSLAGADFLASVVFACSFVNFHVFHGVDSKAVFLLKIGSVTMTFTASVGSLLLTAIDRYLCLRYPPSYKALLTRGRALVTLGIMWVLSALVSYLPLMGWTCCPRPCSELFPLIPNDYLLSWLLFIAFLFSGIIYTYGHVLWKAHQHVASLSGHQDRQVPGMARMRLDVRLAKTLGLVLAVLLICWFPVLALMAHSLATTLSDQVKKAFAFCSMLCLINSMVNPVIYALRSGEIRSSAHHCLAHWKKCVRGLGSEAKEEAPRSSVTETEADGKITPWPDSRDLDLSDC

| pIC50 | SMILES |
| --- | --- |
| 5.53 | CCCCNc1cc(N[C@@H](C)[C@@H](Cc2ccc(Cl)cc2)c2cccc(Br)c2)ncn1 |
